Measured values as given in ChEMBL document CHEMBL2203149, “Carvacrol decreases neuronal excitability by inhibition of voltage-gated sodium channels” (J Nat Prod, 2012).
Calls of active or inactive are those of the source.

Key:
[1] = Reduction in amplitude of compound action potential in bullfrog sciatic nerve at 0.5 mM after 15 mins by electrophysiology; format: functional, Rana catesbeiana; conditions: Aquarana catesbeiana, 0.25 h
[2] = Reduction in amplitude of compound action potential in frog sciatic nerve by electrophysiology; format: functional, tissue-based, Anura
Sciatic nerve [3] = experiment: Reduction in peak-to-peak amplitude of compound action potential in Wistar rat sciatic nerve at 1 mM after 180 mins by electrophysiology; format: functional, tissue-based
In short: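 Sciatic nerve from Wistar rats (200–300 g, both sexes) held in a moist chamber, with a 15–20 mm segment immersed in Locke's solution that carried the drug (DMSO ≤0.2% v/v). One end was stimulated and evoked CAPs were recorded 40–50 mm away. Exposure lasted 180 min and began after at least 30 min of stable amplitude. Read-out was peak-to-peak amplitude, at 18–22 °C, n = 5, followed by 180 min washout.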

Sciatic nerve [4] = experiment: Reduction in peak-to-peak amplitude of compound action potential in Wistar rat sciatic nerve at 1 mM after 180 mins and measured after 180 mins washout by electrophysiology; format: functional, tissue-based
In short: (§1)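 Evoked compound action potentials in Wistar rat sciatic nerve, recorded 40–50 mm from the stimulating electrodes and sampled at 20 kHz. The segment was bathed in Locke's solution carrying the drug (0.03–1 mM) after at least 30 min of stable amplitude. Exposure lasted 180 min, then 180 min washout. Peak-to-peak amplitude, n = 5 per concentration; IC50 from a logistic fit at 180 min.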

Sciatic nerve [5] = experiment: Reduction in peak-to-peak amplitude of compound action potential in Wistar rat sciatic nerve at 0.3 mM after 180 mins by electrophysiology; format: functional, tissue-based; in short: as §1
Sciatic nerve [6] = experiment: Reduction in peak-to-peak amplitude of compound action potential in Wistar rat sciatic nerve after 180 mins by electrophysiology; format: functional, tissue-based; conditions: 3 h; in short: as §1
Sciatic nerve [7] = experiment: Inhibition of first component amplitude of compound action potential in Wistar rat Aalpha sciatic nerve after 180 mins by electrophysiology; format: functional, tissue-based; in short: as §1
Sciatic nerve [8] = experiment: Inhibition of second component amplitude of compound action potential in Wistar rat Abeta and Agamma sciatic nerve within 60 mins by electrophysiology; format: functional, tissue-based; in short: as §1
[9] = […] of Wistar rat sciatice nerve fiber excitability assessed as increase in rheobase at 0.6 mM (reference value: 3.30 +/- 0.06 V); format: functional
[10] = […] of Wistar rat sciatice nerve fiber excitability assessed as increase in chronaxy measured as time at 0.6 mM (reference value: 59.6 +/- 1.2 microsec); format: functional
[11] = Effect on action potential in Wistar rat DRG neuron assessed as amplitude reduction at 0.03 mM after 12 to 48 hrs by patch-clamp recordings (reference value: 79 +/- 1.3 mV); format: functional
[12] = Effect on action potential in Wistar rat DRG neuron assessed as amplitude reduction at 0.1 mM after 12 to 48 hrs by patch-clamp recordings (reference value: 79 +/- 1.3 mV); format: functional
[13] = Effect on action potential in Wistar rat DRG neuron assessed as amplitude reduction at 0.3 mM after 12 to 48 hrs by patch-clamp recordings (reference value: 79 +/- 1.3 mV); format: functional
[14] = Effect on action potential in Wistar rat DRG neuron assessed as amplitude reduction at 0.6 mM after 12 to 48 hrs by patch-clamp recordings (reference value: 79 +/- 1.3 mV); format: functional
[15] = Effect on action potential in Wistar rat DRG neuron assessed as amplitude reduction at 1 mM after 12 to 48 hrs by patch-clamp recordings (reference value: 79 +/- 1.3 mV); format: functional
[16] = Effect on action potential in Wistar rat DRG neuron assessed as amplitude reduction at 3 mM after 12 to 48 hrs by patch-clamp recordings (reference value: 79 +/- 1.3 mV); format: functional
[17] = Effect on action potential in Wistar rat DRG neuron assessed as resting potential at 0.03 mM after 12 to 48 hrs by patch-clamp recordings (reference value: -60 +/- 1.1 mV); format: functional
[18] = Effect on action potential in Wistar rat DRG neuron assessed as resting potential at 0.1 mM after 12 to 48 hrs by patch-clamp recordings (reference value: -60 +/- 1.1 mV); format: functional
[19] = Effect on action potential in Wistar rat DRG neuron assessed as resting potential at 0.3 mM after 12 to 48 hrs by patch-clamp recordings (reference value: -60 +/- 1.1 mV); format: functional
[20] = Effect on action potential in Wistar rat DRG neuron assessed as resting potential at 0.6 mM after 12 to 48 hrs by patch-clamp recordings (reference value: -60 +/- 1.1 mV); format: functional
[21] = Effect on action potential in Wistar rat DRG neuron assessed as resting potential at 1 mM after 12 to 48 hrs by patch-clamp recordings (reference value: -60 +/- 1.1 mV); format: functional
[22] = Effect on action potential in Wistar rat DRG neuron assessed as resting potential at 3 mM after 12 to 48 hrs by patch-clamp recordings (reference value: -60 +/- 1.1 mV); format: functional
[23] = Effect on action potential in Wistar rat DRG neuron assessed as input resistance at 0.03 mM after 12 to 48 hrs by patch-clamp recordings (reference value: 25.5 +/- 2.1 Momega); format: functional
[24] = Effect on action potential in Wistar rat DRG neuron assessed as input resistance at 0.1 mM after 12 to 48 hrs by patch-clamp recordings (reference value: 25.5 +/- 2.1 Momega); format: functional
[25] = Effect on action potential in Wistar rat DRG neuron assessed as input resistance at 0.3 mM after 12 to 48 hrs by patch-clamp recordings (reference value: 25.5 +/- 2.1 Momega); format: functional
[26] = Effect on action potential in Wistar rat DRG neuron assessed as input resistance at 0.6 mM after 12 to 48 hrs by patch-clamp recordings (reference value: 25.5 +/- 2.1 Momega); format: functional
[27] = Effect on action potential in Wistar rat DRG neuron assessed as input resistance at 1 mM after 12 to 48 hrs by patch-clamp recordings (reference value: 25.5 +/- 2.1 Momega); format: functional
[28] = Effect on action potential in Wistar rat DRG neuron assessed as input resistance at 3 mM after 12 to 48 hrs by patch-clamp recordings (reference value: 25.5 +/- 2.1 Momega); format: functional
[29] = Effect on action potential in Wistar rat DRG neuron assessed as maximum ascendant inclination at 0.03 mM after 12 to 48 hrs by patch-clamp recordings (reference value: 151.2 +/- 6.2 V/s); format: functional
[30] = Effect on action potential in Wistar rat DRG neuron assessed as maximum ascendant inclination at 0.1 mM after 12 to 48 hrs by patch-clamp recordings (reference value: 151.2 +/- 6.2 V/s); format: functional
[31] = Effect on action potential in Wistar rat DRG neuron assessed as maximum ascendant inclination at 0.3 mM after 12 to 48 hrs by patch-clamp recordings (reference value: 151.2 +/- 6.2 V/s); format: functional
[32] = Effect on action potential in Wistar rat DRG neuron assessed as maximum ascendant inclination at 0.6 mM after 12 to 48 hrs by patch-clamp recordings (reference value: 151.2 +/- 6.2 V/s); format: functional
[33] = Effect on action potential in Wistar rat DRG neuron assessed as maximum ascendant inclination at 1 mM after 12 to 48 hrs by patch-clamp recordings (reference value: 151.2 +/- 6.2 V/s); format: functional
[34] = Effect on action potential in Wistar rat DRG neuron assessed as maximum ascendant inclination at 3 mM after 12 to 48 hrs by patch-clamp recordings (reference value: 151.2 +/- 6.2 V/s); format: functional
[35] = Effect on action potential in Wistar rat DRG neuron assessed as maximum descendant inclination at 3 mM after 12 to 48 hrs by patch-clamp recordings (reference value: -104.7 +/- 3.6 V/s); format: functional
[36] = Effect on action potential in Wistar rat DRG neuron assessed as duration at half maximal amplitute at 0.03 mM after 12 to 48 hrs by patch-clamp recordings (reference value: 1.6 +/- 0.1 ms); format: functional
[37] = Effect on action potential in Wistar rat DRG neuron assessed as duration at half maximal amplitute at 0.1 mM after 12 to 48 hrs by patch-clamp recordings (reference value: 1.6 +/- 0.1 ms); format: functional
[38] = Effect on action potential in Wistar rat DRG neuron assessed as duration at half maximal amplitute at 0.3 mM after 12 to 48 hrs by patch-clamp recordings (reference value: 1.6 +/- 0.1 ms); format: functional
[39] = Effect on action potential in Wistar rat DRG neuron assessed as duration at half maximal amplitute at 0.6 mM after 12 to 48 hrs by patch-clamp recordings (reference value: 1.6 +/- 0.1 ms); format: functional
Rattus norvegicus [40] = organism: Rattus norvegicus; experiment: Inhibition of voltage-gated sodium channel of Wistar rat dissociated DRG neuron assessed as inhibition of current induced of voltage-gated sodium current at -100 mV holding potential with 5 sec intervals at 3 mM after 120 secs by patch-clamp recordings
In short: (§2)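 Wistar rat DRG neurons dissociated with 1 mg/mL collagenase I (75 min) and 2.5 mg/mL trypsin (15 min) at 37 °C, plated on poly-D-lysine and used 12–48 h later. Whole-cell voltage clamp used 100 ms steps to 0 mV from −100 mV every 5 s, at room temperature. External solution: 20 mM NaCl with TEA, Cs and Cd, pH 7.4. Internal solution: CsCl, pH 7.2. Drug 0.01–10 mM, n = 50 cells, logistic fit.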

[41] = Inhibition of voltage-gated sodium channel of Wistar rat dissociated DRG neuron assessed as inhibition of current induced of voltage-gated sodium current at -100 mV holding potential with 5 sec intervals by patch-clamp recordings; in short: as §2
[42] = Blockade of action potential in Wistar rat DRG neuron after 12 to 48 hrs by intracellular recordings
[43] = Effect on action potential in Wistar rat DRG neuron assessed as maximum descendant inclination at 1 mM by intracellular recording (reference value: -104.7 +/- 3.6 V/s)
[44] = Effect on action potential in Wistar rat DRG neuron assessed as duration at half maximal amplitute at 1 mM by intracellular recording (reference value: 1.6 +/- 0.1 ms)
[45] = Effect on action potential in Wistar rat DRG neuron assessed as duration at half maximal amplitute at 3 mM by intracellular recording (reference value: 1.6 +/- 0.1 ms)
[46] = Effect on action potential in Wistar rat DRG neuron assessed as maximum descendant inclination at 0.1 mM by intracellular recording (reference value: -104.7 +/- 3.6 V/s)
[47] = Effect on action potential in Wistar rat DRG neuron assessed as maximum descendant inclination at 0.3 mM by intracellular recording (reference value: -104.7 +/- 3.6 V/s)
[48] = Effect on action potential in Wistar rat DRG neuron assessed as maximum descendant inclination at 0.6 mM by intracellular recording (reference value: -104.7 +/- 3.6 V/s)
[49] = Effect on action potential in Wistar rat DRG neuron assessed as maximum descendant inclination at 0.03 mM by intracellular recording (reference value: -104.7 +/- 3.6 V/s)
[50] = Effect on action potential in Wistar rat DRG neuron assessed as elevation in current threshold levels at 0.03 to 3 mM after 12 to 48 hrs by intracellular recordings relative to control
Rattus norvegicus [51] = organism: Rattus norvegicus; experiment: Inhibition of voltage-gated sodium channel of […] rat dissociated DRG neuron assessed as inhibition of current induced of voltage-gated sodium current at holding potential by patch-clamp recordings; conditions: concentration not given here

Compound `CCN(CC)CC(=O)Nc1c(C)cccc1C` [LIDOCAINE] has an inhibition at 500 µM [1] of 46% and an IC50 [2] of 740 µM.

For `Cc1ccc(C(C)C)cc1O` [CARVACROL], the inhibition (Sciatic nerve [3]) was “Active”, the inhibition (Sciatic nerve [4]) was “inactive” and the inhibition (Sciatic nerve [5]) was “inactive”. For the same compound, the IC50 (Sciatic nerve [6]) was 500 µM, the inhibition (Sciatic nerve [7]) was “Active” and the inhibition (Sciatic nerve [8]) was “Active”. It also gave an Activity [9] of 4.16 V, a Time [10] of 75 microsec and an inhibition at 500 µM [1] of 50%. The IC50 [2] was 500 µM, the Activity [11] was 77 mV and the Activity [12] was 53.9 mV. For the same compound, the Activity [13] was 43.9 mV, the Activity [14] was 32.1 mV and the Activity [15] was 4.2 mV. It also gave an Activity [16] of 0 mV, an Activity [17] of -62.6 mV and an Activity [18] of -60.2 mV. For the same compound, the Activity [19] was -59.7 mV, the Activity [20] was -60.2 mV and the Activity [21] was -60.2 mV. For the same compound, the Activity [22] was -57.5 mV, the Activity [23] was 29.3 MΩ and the Activity [24] was 26.7 MΩ. The Activity [25] was 27.1 MΩ, the Activity [26] was 23.3 MΩ and the Activity [27] was 26.3 MΩ. For the same compound, the Activity [28] was 20.8 MΩ, the Activity [29] was 128.6 V/s and the Activity [30] was 94.8 V/s. It also gave an Activity [31] of 84.4 V/s, an Activity [32] of 56.5 V/s and an Activity [33] of 4.4 V/s. For the same compound, the Activity [34] was 0 V/s, the Activity [35] was 0 V/s and the Time [36] was 1.6 ms. For the same compound, the Time [37] was 1.5 ms, the Time [38] was 0.9 ms and the Time [39] was 0.6 ms. The inhibition (Rattus norvegicus [40]) was “Active”, the IC50 [41] was 370 µM and the IC50 [42] was 360 µM. For the same compound, the Activity [43] was -4.5 V/s, the Time [44] was 0.2 ms and the Time [45] was 0 ms. The Activity [46] was -78.9 V/s, the Activity [47] was -62.7 V/s and the Activity [48] was -48 V/s. For the same compound, the Activity [49] was -102.2 V/s, the Activity [50] was 62.4% and the inhibition (Rattus norvegicus [51]) was 70%.
